Source: PubChem
Hits are enriched below; roughly 1.3% of the tested compounds scored in any of these assays.
G6PDH counter: counter-screen for G6PDH assay hits: L. mesenteroides G6PDH inhibition; Purified L. mesenteroides G6PDH, diaphorase/resazurin coupled fluorescence, 45 min; inhibition, % at 5 µM; 200,000 compounds, 0.12% hits; AID 1020; in the data active = inhibition above about 50%
PfGluPho inh: PfG6PD (Plasmodium falciparum) enzyme inhibition. PfGluPho enzyme, NADPH resazurin-diaphorase fluorescence. 350,000 compounds, 0.78% hits. AID 504690. inhibition, % at 20 µM;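 active = inhibition reaching at least a set limit at 20 µM in the primary screen, cut at about 59% in these data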;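 also: 0% = DMSO wells with substrate and 100% = DMSO wells lacking glucose-6-phosphate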
HKDC1 inhibitor: inhibitors of human hexokinase HKDC1; Q2TB90; 340,000 compounds, 0.16% hits; recombinant HKDC1, G6PDH/diaphorase resazurin coupled fluorescence; inhibition, % at 20 µM;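 active = inhibition above about 35% when tested at 20 µM, limit read from the data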;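 also: plate controls were DMSO wells with enzyme for no effect and DMSO wells lacking enzyme for full effect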
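Test system: HK5 enzyme. Quantity: 5 µg/mL HK5 final. Reagent: glucose and ATP substrates. Schedule: 90 min reaction incubation at room temperature, dark. Technique: resazurin-to-resorufin fluorescence via G6PDH and diaphorase coupling, 525/613 nm. Control set: DMSO wells with and without enzyme mix.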
Diaph inh CS: inhibits diaphorase or chemically oxidizes, flagging diaphorase assay artifacts; diaphorase resazurin-to-resorufin fluorescence, NADH, 16 min; bacterial (C. kluyveri) enzyme, not human; inhibition, % at 20 µM; 190,000 compounds, 0.69% hits; AID 1217;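 active = primary screen inhibition at 20 µM above a set limit, cut at about 50% in these data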;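 also: plate controls were DMSO with full reaction for no effect and wells lacking NADH for full effect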
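Test system: Clostridium kluyveri diaphorase enzyme / Quantity: diaphorase at 0.14 U/mL in enzyme working solution / Incubation: 16-min room-temperature incubation before reading / Benchmarks: NADH-free wells as positive control, DMSO-only neutral wells / Signal: resorufin fluorescence 544/590 nm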
Diaph act CS: counter-screen for diaphorase-based assays: diaphorase activators and chemical reducers; Diaphorase/resazurin coupled assay, resorufin fluorescence, 16 min; active compounds read high; 1 = vehicle wells, 0 = NADH-free wells; 190,000 compounds, 0.005% hits; activation factor at 20 µM;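 active = diaphorase activity raised at least twofold by the compound at 20 µM; inactive = activation factor below 2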
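Measured by – red resorufin fluorescence at 544/590 nm excitation/emission · Test system – Clostridium kluyveri diaphorase, purified enzyme · Incubation – reaction time 16 min, room temperature · Buffer or medium – 50 mM HEPES pH 7.4 with 4.542 mM MgCl2, 0.005% Tween 20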
PfG6PD confirm: PfG6PD inhibition, single-dose confirmed | 2,400 compounds, 34% hits | inhibition, % at 20 µM | shares compounds with PfGluPho inh | AID 504753 | recombinant PfGluPho, NADPH-diaphorase-resazurin fluorescence;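 active = inhibition of at least 50% at 20 µM in any single replicate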;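 also: 0% = DMSO with substrate and 100% = DMSO lacking glucose-6-phosphate substrate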
Diaphorase 10uM: inhibits diaphorase or oxidizes, flagging false PfG6PD hits. shares compounds with PfGluPho inh. diaphorase-coupled resazurin reduction, fluorescence, NADPH 10 uM. inhibition, % at 20 µM. 820 compounds, 39% hits. AID 504862;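 active = average inhibition reaching 50% or more with the compound at 20 µM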;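 also: resorufin red fluorescence formed as diaphorase reduces resazurin using NADPH; 0% = DMSO with enzyme and 100% = DMSO without enzyme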
Diaph ctr 30uM: diaphorase inhibition or oxidation at 30 uM NADPH; shares compounds with PfGluPho inh; inhibition, % at 20 µM; 820 compounds, 29% hits; AID 504863; Diaphorase/resazurin coupled assay, resorufin fluorescence;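 active = inhibition averaging 50% or more, tested at 20 µM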;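 also: 0% = DMSO with enzyme and 100% = DMSO wells lacking diaphorase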
* = called active by the depositor; · = no result shown.

SMILES	G6PDH counter	PfGluPho inh	HKDC1 inhibitor	Diaph inh CS	Diaph act CS	PfG6PD confirm	others
COC(=O)c1ccc(CCc2cc(O)ccc2O)cc1	·	59	27	·	·	10
O=C(/C=C/c1ccc(O)cc1)c1ccccc1	·	-3	3	·	·	·
COc1cccc2ccc(CC(O)(c3ccccc3)c3ccccc3)nc12	·	13	·	·	·	·
Cc1ccc(/C=C/C(=O)N2CCN(S(=O)(=O)c3ccc(C)c(C)c3)CC2)o1	12	62*	8	19	0.8	50*	Diaphorase 10uM=-19;Diaph ctr 30uM=-23
C[N+](C)(C)CCC(=O)N1C/C(=C/c2ccccc2)C(=O)/C(=C\c2ccccc2)C1	·	38	15	·	·	·
Oc1ccc(NCc2ccccc2OCc2ccccc2)cc1	5	73*	15	16	0.8	50*	Diaphorase 10uM=-10;Diaph ctr 30uM=-16
CC(=NNC(=S)N1CCN(c2ccccn2)CC1)c1nccs1	·	93*	-36	·	·	57*	Diaphorase 10uM=-3;Diaph ctr 30uM=4
COc1ccc(-c2cc3ccc(F)cc3cn2)cc1	·	69*	-1	·	·	22
Cn1ccsc1=NC(=O)c1cccc(C#N)c1	·	-13	-4	·	·	·
N#C/C(=C\c1ccccc1C(=O)O)c1nc2ccccc2[nH]1	·	-14	1	·	·	·
O=C(CSc1n[nH]c(=O)n1-c1ccccc1)N1CCOCC1	·	-2	-6	·	·	·
O=C(Nc1nnc(C(F)(F)F)s1)c1ccc(Br)s1	-4	85*	2	6	0.9	72*	Diaphorase 10uM=65*;Diaph ctr 30uM=52*
O=C(Nc1ccc(Cl)cc1)c1ccc(-n2cncn2)c([N+](=O)[O-])c1	-13	84*	2	8	0.9	35
Cc1c(C(=O)Nc2cccc([N+](=O)[O-])c2)cnn1-c1ccccc1	·	74*	-1	·	·	27
CCOC(=O)c1c(C)[nH]c(C)c1C(=O)COC(=O)c1cc2ccccc2cc1O	-23	103*	0	48	0.5	5
Cc1cc(C)c(NS(=O)(=O)c2cccc3cccnc23)c(C)c1	2	46	-5	10	0.9	22
CN(C)c1ccc(NC(=S)c2ccc3ccccc3n2)cc1	·	67*	-17	·	·	37
CCOC(=O)c1ccc(S(=O)(=O)NNS(=O)(=O)c2ccc(C)cc2)cc1	·	0	-4	·	·	·
Cc1ccc(/C=C/C(=O)OCC(=O)NCc2cccs2)o1	·	61*	-4	·	·	6
CCC(=O)OCCNc1cc(Sc2nc3ccccc3[nH]2)c2nonc2c1[N+](=O)[O-]	-23	51	8	31	0.7	·
Cc1c(C(=O)Nc2ccncc2)sc2nc(-c3ccc(F)cc3)cn12	-45	84*	8	17	0.8	10
CC(=O)C(Sc1nc(N(C)C)nc(N(C)C)n1)C(=O)Nc1ccccc1 (stereo not drawn)	-4	3	-12	25	0.7	·
CC1=NOC(=O)/C1=C\c1ccc(-c2ccccc2Br)o1	2	95*	35	28	0.7	51*	Diaphorase 10uM=-5;Diaph ctr 30uM=-2
Oc1c(Br)cc(/C=N/Nc2nncc3ccccc23)cc1Br	·	63*	10	·	·	-11
CCOc1ccc(NC2=CC(=O)C(=O)c3ccccc32)cc1	·	29	22	·	·	·
SMILES	G6PDH counter	PfGluPho inh	HKDC1 inhibitor	Diaph inh CS	Diaph act CS	PfG6PD confirm	others
COc1ccc(N2C=C3C(=O)C(C)(OC(=O)CCc4ccccc4)C(=O)C=C3C=C2c2ccc(C#N)cc2)cc1 (stereo not drawn)	·	69*	35	·	·	4
COc1ccc(NC(=O)C2Cc3ccccc3CN2C(=O)c2ccccc2)cn1 (stereo not drawn)	-7	61*	1	12	0.9	48
Cc1cccc(-n2c(=S)[nH]c3sc4c(c3c2=O)CCc2ccccc2-4)c1	0	67*	6	70*	0.3	52*	Diaphorase 10uM=-24;Diaph ctr 30uM=6
Cc1ccc(C)n1-c1ccc(N(C)C)cc1	0	63*	5	35	0.6	0
COc1ccc(Cn2c(/C=C/c3ccccc3)nc3ccccc32)cc1	4	74*	-4	18	0.8	21
COc1ccc2c(c1)c(=O)oc1c(C)c(OCc3ccc(C(=O)O)cc3)ccc12	·	-22	29	·	·	·
Cc1nnc(SCc2nc3scc(-c4ccccc4)c3c(=O)[nH]2)s1	·	60*	-3	·	·	34
Cc1ccc(S(=O)(=O)N2[C@@H](c3ccc(C(C)C)cc3)C(C(=O)O)=C[C@H]2C(C)(C)C)cc1	·	-34	2	·	·	·
Nc1nonc1-n1nnc(C(=O)N/N=C/c2cccc(F)c2)c1-c1ccc2c(c1)OCO2	·	106*	1	·	·	85*	Diaphorase 10uM=75*;Diaph ctr 30uM=65*
Nc1c(Cl)cc(N=Nc2ccccc2)cc1Cl	·	3	0	·	·	·
COc1ccc(/C=N/Nc2nnc(C)n2N)cc1OC	6	61*	5	7	0.9	7
COc1c(CC=C(C)C)cc(C2CC(=O)c3c(O)cc(O)cc3O2)cc1CC=C(C)C (stereo not drawn)	·	18	6	·	·	·
COc1cccc(/C=N/NC(=O)c2c(-c3ccccc3)noc2C)c1OC	·	-1	-3	·	·	·
COc1ccc(/C=C/C(=O)NC(=S)NNC(=O)c2c(-c3ccccc3)noc2C)cc1	-18	-43	-38	-9	1.1	·
Cc1cc(C(=O)Nc2nnc(C(F)(F)F)s2)cs1	·	119*	0	·	·	82*	Diaphorase 10uM=77*;Diaph ctr 30uM=72*
CCn1nc(C)cc1C(=O)N1CCCC(C(=O)c2ccccc2SC)C1 (stereo not drawn)	·	2	-7	·	·	·
Nc1nonc1-n1nnc(C(=O)N/N=C/c2cccc(F)c2)c1-c1ccccc1	·	85*	3	·	·	44
CCOc1ccc(C(=S)NC2CCCCC2)cc1OCC	·	65*	-6	·	·	23
CCOC(=O)c1cc2c(=O)n3cccc(C)c3nc2n(Cc2ccco2)c1=NC(=O)c1cccnc1	-30	60*	25	31	0.7	-1
Cc1ccc(N=Nc2ccc(O)c3ncccc23)cc1	4	-26	-28	5	0.9	·
CCOc1cc(NCc2ccccc2)c2ncn(C(C)C)c2c1	·	66*	14	·	·	48*	Diaphorase 10uM=8;Diaph ctr 30uM=-3
